Series [1] is described as follows: folding enthalpy; higher = less favourable; fluorescence melt of hairpins on a sequencing array, two-state fit. The conditions noted are these: sodium 0.088 M. The gist of the method: (§1)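 With Cy3 and quencher oligos annealed, library hairpins on a sequenced MiSeq flow cell were imaged for Cy3 fluorescence in 50 mM Na-HEPES pH 8.0, 25 mM NaCl, in 2.5 °C steps up to 60 °C. Melting temperature and folding enthalpy were derived from bootstrapped two-state fits of signals normalised to pre-quench Cy3 and to control constructs. Four replicates were combined by inverse variance, with fitted temperatures raised by 9.35 °C to match UV melts.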

A short description of series [2]: melting temperature; fluorescence melt of hairpins on a sequencing array, two-state fit, raised by 9.35 °C to match UV melts. As to conditions: sodium 0.088 M. Summed up:
as §1

For the sequence GATCGAGGAAACCCGATC (((((.(....).))))), in series [1], the folding enthalpy is -33.1 kcal/mol. In addition, in series [2], the Tm was 47.8 °C.
Regarding GATCGAGGACTCGATC ((((((....)))))), the folding enthalpy in series [1] was -38.4 kcal/mol. For the same sequence, the Tm in series [2] came out at 60.1 °C.
In the same order, the values of GATCGAGGATCGATC ((((((...)))))) are -35.4 kcal/mol and 59.6 °C.
For GATCGAGGCCTCGATC ((((((....)))))) the same measures were -49.1 kcal/mol and 62.2 °C.
In the same order, the values of GATCGAGGCTTCGATC ((((((....)))))) are -41.8 kcal/mol and 57.9 °C.
With GATCGAGTATCGATC ((((((...)))))), in series [1], the folding enthalpy is -40.9 kcal/mol. The Tm in series [2] was 59.6 °C.
In the same order, the values of GATCGAGTCATCGATC ((((((....)))))) are -35.4 kcal/mol and 60.7 °C.
In the same order, the values of GATCGAGTCGTCGATC ((((((....)))))) are -35.6 kcal/mol and 54.9 °C.
In the same order, the values of GATCGAGTGCTCGATC ((((((....)))))) are -58.9 kcal/mol and 53.8 °C.
For GATCGATAAATCGATC ((((((....)))))), the folding enthalpy in series [1] was -39.9 kcal/mol. Moreover, the Tm in series [2] was 52.3 °C.
For GATCGATAGCTCGATC ((((((....)))))) the same measures were -41.9 kcal/mol and 49.6 °C.
In the same order, the values of GATCGATATCTCGATC ((((((....)))))) are -36 kcal/mol and 51 °C.
For GATCGATCACTCGATC ((((((....)))))) the same measures were -41.5 kcal/mol and 51.2 °C.
For GATCGATCAGTCGATC ((((((....)))))), the folding enthalpy in series [1] is -43.1 kcal/mol. In series [2], the Tm was found to be 51.1 °C.
In the same order, the values of GATCGATCCCTCGATC ((((((....)))))) are -44.1 kcal/mol and 52.8 °C.
For GATCGATCGATCGATC ((((((....)))))) the same measures were -57.6 kcal/mol and 57.1 °C.
In the same order, the values of GATCGATCTATCGATC ((((((....)))))) are -42.5 kcal/mol and 56.3 °C.
For GATCGATGAATCGATC ((((((....)))))), the folding enthalpy in series [1] is -41.1 kcal/mol. In series [2], the Tm was found to be 55.1 °C.
For GATCGATGCATCGATC ((((((....)))))) the same measures were -46.9 kcal/mol and 59.7 °C.
For GATCGATGCCTCGATC ((((((....)))))) the same measures were -38.1 kcal/mol and 52.5 °C.
For GATCGATGGATCGATC ((((((....)))))) the same measures were -36.5 kcal/mol and 54.5 °C.
Turning to GATCGATGGCTCGATC ((((((....)))))), the folding enthalpy in series [1] was -34 kcal/mol. In series [2], the Tm was determined as 50.2 °C.
For GATCGATGTCTCGATC ((((((....)))))) the same measures were -39 kcal/mol and 51.5 °C.
For GATCGATGTTTCGATC ((((((....)))))) the same measures were -43 kcal/mol and 53.5 °C.
For GATCGATTCGTCGATC ((((((....)))))) the same measures were -41.5 kcal/mol and 55.1 °C.
Regarding GATCGATTGTTCGATC ((((((....)))))), the folding enthalpy in series [1] was -37.4 kcal/mol. The Tm in series [2] stood at 53.1 °C.
For GATCGATTTGTCGATC ((((((....)))))) the same measures were -41.5 kcal/mol and 55.5 °C.
For GATCGATTTTCGATC ((((((...)))))) the same measures were -35.2 kcal/mol and 54.4 °C.
For GATCGCAAATGCGATC ((((((....)))))) the same measures were -40.5 kcal/mol and 68 °C.
With GATCGCAAGCGCGATC ((((((....)))))), the folding enthalpy in series [1] is -31 kcal/mol. The Tm in series [2] was found to be 67.8 °C.
For GATCGCAAGGGCGATC ((((((....)))))) the same measures were -29.3 kcal/mol and 68 °C.
In the same order, the values of GATCGCACAGGCGATC ((((((....)))))) are -33 kcal/mol and 68.1 °C.
In the same order, the values of GATCGCACCGCGATC ((((((...)))))) are -34 kcal/mol and 69 °C.
Turning to GATCGCACTGCGATC ((((((...)))))), in series [1], the folding enthalpy is -35 kcal/mol. Besides, the Tm in series [2] came out at 68.3 °C.
Take GATCGCAGAAGCGATC ((((((....)))))): the folding enthalpy in series [1] was -30.8 kcal/mol. Besides, in series [2], the Tm was 66.9 °C.
For GATCGCATAGGCGATC ((((((....)))))), the folding enthalpy in series [1] is -32 kcal/mol. Also, the Tm in series [2] worked out at 68.2 °C.
For the sequence GATCGCATGAGCGATC ((((((....)))))), the folding enthalpy in series [1] is -27.4 kcal/mol. Also, the Tm in series [2] turned out to be 69.3 °C.
For GATCGCCCGTGCGATC ((((((....)))))) the same measures were -33.7 kcal/mol and 64 °C.

Values taken from the array DNA melting data of Ke et al. (doi:10.1101/2024.01.08.574731).
